Bioassay records: PubChem, Broad Institute
The sample as a whole holds a higher share of hits than the screen did.
IDH1 mut inh: IDH1 R132H (human) inhibition; O75874; IDH1 R132H reductase, diaphorase/resazurin fluorescence, 60 min; inhibition, % at 10 µM; 0.18% of 70,000 active; in the data active = inhibition above about 34%; inconclusive = no clear call, values can overlap the other calls; inactive = below about 11%;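 note: 0% = DMSO and 100% = no enzyme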
Target sequence (O75874 whole entry R132H): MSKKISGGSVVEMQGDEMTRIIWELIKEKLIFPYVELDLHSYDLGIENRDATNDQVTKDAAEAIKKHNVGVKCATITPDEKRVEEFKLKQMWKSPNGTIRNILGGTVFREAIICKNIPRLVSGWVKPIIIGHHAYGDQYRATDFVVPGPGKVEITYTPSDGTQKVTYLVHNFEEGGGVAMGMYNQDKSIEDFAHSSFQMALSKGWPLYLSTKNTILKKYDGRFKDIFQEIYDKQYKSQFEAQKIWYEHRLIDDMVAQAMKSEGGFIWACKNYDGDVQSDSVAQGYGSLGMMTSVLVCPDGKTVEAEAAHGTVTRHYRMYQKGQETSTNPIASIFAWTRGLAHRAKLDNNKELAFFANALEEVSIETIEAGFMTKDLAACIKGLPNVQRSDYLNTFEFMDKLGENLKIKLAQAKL
GASC1 inh: blocks human GASC-1 (KDM4C) demethylase activity; Q9H3R0; GST-KDM4C 2-372, H3K9me3 peptide, LANCE TR-FRET; inhibition, % at 12.5 µM; 0.15% of 96,000 active; AID 720574;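 active = mean replicate inhibition above about 25%, with at least 55% of replicates also reaching it, limit read from the data, passing the limit was not always enough; inconclusive = only one of those two conditions met; inactive = neither condition met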
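Material: GST-tagged GASC-1 (JMJD2C) catalytic fragment, aa 2-372. Input: enzyme final amount 10 nM. Medium: HEPES buffer, pH 7.5, plus ascorbate. Reagent: H3K9me3 peptide substrate, Fe(II), 2-oxoglutarate. Doses: single dose. Times: reaction 30 min RT, detection step 1 h RT. Measured by: LANCE TR-FRET. Evaluation: Fall in 671/618 emission ratio as inhibition.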
T cruzi growth-1: T. cruzi proliferation inhibition; inhibition, % at 8.34 µM; 5.9% of 77,000 active; T. cruzi beta-gal in NIH3T3, GalScreen luminescence, 90 h;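 active = mean inhibition above about 93%, with at least 55% of replicates each passing it, limit read from the data, passing the limit was not always enough; inconclusive = only one of those two conditions holds; inactive = neither condition holds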
T cruzi growth-2: Trypanosoma cruzi proliferation inhibition; T. cruzi beta-gal in NIH3T3, GalScreen luminescence, 90 h; 72% of 5,600 active; shares compounds with T cruzi growth-1; inhibition, % at 8.35 µM;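 active = mean replicate inhibition above about 95% and at least 55% of replicates individually reaching it, limit read from the data; inconclusive = only one of the two criteria is met; inactive = neither criterion is met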
T cruzi growth-3: Trypanosoma cruzi proliferation inhibition; shares compounds with T cruzi growth-1; T. cruzi beta-gal in NIH3T3, GalScreen luminescence, 90 h; inhibition, % at 2.09 µM; 21% of 5,600 active; AID 651740;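 active = mean inhibition above about 95%, with at least 55% of replicates also reaching it, limit read from the data; inconclusive = meets just one of the two conditions; inactive = meets neither condition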;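 note: plate controls were neutral control median for no effect and positive control median for full effect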
3T3 cytotox: NIH/3T3 (mouse) viability loss. shares compounds with T cruzi growth-1. NIH/3T3 viability, CellTiter-Glo ATP luminescence, 90 h. cytotoxicity (signal decrease), % at 8.35 µM. 14% of 5,600 active. AID 651742;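 active = mean signal decrease across replicates above about 35% based on untreated-well scatter, with enough replicates individually passing, limit read from the data; inconclusive = no rule stated though some were filed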;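 note: 0% = median of neutral control wells and 100% = median of positive control wells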
NIH3T3 tox 2: NIH/3T3 (mouse) viability loss; shares compounds with T cruzi growth-1; NIH/3T3 viability, CellTiter-Glo ATP luminescence, 90 h; 56% of 5,600 active; inhibition, % at 24.9 µM; AID 651744;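 active = mean loss of cell viability signal at or above a set limit, and enough replicates individually reaching it; inconclusive = meets only the mean limit or only the replicate share; inactive = meets neither condition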;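 note: 0% = median of neutral control wells and 100% = median of positive control wells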
An asterisk follows results filed as active; ? = inconclusive; / = no result shown.

SMILES	IDH1 mut inh	GASC1 inh	T cruzi growth-1	T cruzi growth-2	T cruzi growth-3	3T3 cytotox	NIH3T3 tox 2
COc1ccc(S(=O)(=O)N(C)C[C@H]2OCCCC[C@H](C)Oc3ccc(NS(=O)(=O)c4ccc(Cl)cc4)cc3C(=O)N([C@@H](C)CO)C[C@@H]2C)cc1	/	-1	/	/	/	/	/
COc1ccc(N(C(C)C(=O)Nc2cc(Cl)ccc2C)S(C)(=O)=O)cc1 (stereo not given)	0	/	/	/	/	/	/
CN(C)C(=O)c1cccc(-c2ccc3c(c2)[C@H]2[C@H](CCN2C(=O)C2CC2)[C@@H](CO)N3)c1	/	6	112*	93	48	-8	-7
CCCC#Cc1ccc([C@H]2[C@@H](CO)N3CCCCN(Cc4cncnc4)C[C@@H]23)cc1	/	2	63	/	/	/	/
Cc1cccc(-c2ccc([C@H]3[C@@H](CO)N4CCCCN(C(=O)c5ccncc5)C[C@H]34)cc2)c1	/	-2	?	105*	95	12	24*
CC(C)NC(=O)Nc1ccc2c(c1)C(=O)N([C@@H](C)CO)C[C@@H](C)[C@@H](CN(C)C(=O)Nc1ccc(C(F)(F)F)cc1)OCCCC[C@@H](C)O2	2	-1	94	/	/	/	/
O=C(c1cccc(F)c1)N1CCCCN2[C@H](CO)[C@H](c3ccc(-c4cccnc4)cc3)[C@H]2C1	/	1	60	/	/	/	/
C[C@H]1CN([C@@H](C)CO)C(=O)c2cccc(NC(=O)Nc3ccc(F)cc3)c2O[C@@H]1CN(C)Cc1ccc(-c2ccccc2)cc1	3	-1	71	/	/	/	/
Cc1ccc([N+](=O)[O-])cc1NC(=O)CSc1nnnn1C1CC2CCC1C2 (stereo not given)	-1	/	/	/	/	/	/
C[C@H]1CN([C@@H](C)CO)C(=O)c2c(c3ccccc3n2C)-c2ccccc2CO[C@H]1CN(C)S(=O)(=O)c1cn(C)cn1	-2	0	101*	16	7	2	22
C[C@H](CO)N1C[C@H](C)[C@H](CN(C)Cc2ccccc2)Oc2ncc(C3=CCCC3)cc2C1=O	0	-3	43	/	/	/	/
N#C[C@@H]1N[C@H](CO)[C@H]1c1ccc(C2=CCCC2)cc1	/	0	101*	89	-1	-26	-1
COCC(=O)N1CC[C@H]2[C@@H]1c1cc(-c3cccc(OC)c3)ccc1N(C)[C@H]2CO	/	2	101*	108*	79	4	-7
CCC(C)C(Nc1ncnc2c1oc1ccccc12)C(=O)O (stereo not given)	0	/	/	/	/	/	/
C[C@@H]1CN([C@H](C)CO)C(=O)c2cc(/C=C/c3ccccc3)cnc2O[C@H]1CN(C)Cc1ccc2c(c1)OCO2	-1	0	121*	100*	?	38*	104*
N#C[C@@H]1[C@H](c2ccc(C3=CCCCC3)cc2)[C@@H](CO)N1S(=O)(=O)c1cccc(F)c1	/	0	98*	?	35	-15	104*
Cn1c(SCC(=O)c2cc(C(C)(C)C)c(O)c(C(C)(C)C)c2)nnc1-c1cccs1	0	/	/	/	/	/	/
C[C@@H]1CCCCO[C@@H](CN(C)S(=O)(=O)c2ccc(F)cc2)[C@H](C)CN([C@@H](C)CO)C(=O)c2cc(NS(=O)(=O)c3ccc(F)cc3)ccc2O1	/	-2	109*	106*	86	0	11
N#Cc1cccc(-c2ccc3c(c2)[C@H]2[C@H](CCN2S(=O)(=O)c2cccc(F)c2)[C@H](CO)N3)c1	/	-6	103*	99*	27	10	?
COc1cc(CNC23CC4CC(CC(C4)C2)C3)ccc1OCC(N)=O	0	/	/	/	/	/	/
COc1ccc(S(=O)(=O)Nc2ccc3c(c2)C(=O)N([C@H](C)CO)C[C@@H](C)[C@@H](CN(C)S(=O)(=O)c2ccc(OC)cc2)OCCCC[C@H](C)O3)cc1	1	0	52	/	/	/	/
C[C@@H]1CCCCO[C@H](CN(C)S(=O)(=O)c2cccs2)[C@H](C)CN([C@@H](C)CO)C(=O)c2cc(NC(=O)Nc3ccc(C(F)(F)F)cc3)ccc2O1	/	-1	?	104*	113*	9	4
Cc1ccc(NC(=O)C(=O)NCc2ccccn2)cc1C	0	/	/	/	/	/	/
COc1cc(NC(=O)Cn2nc(C(F)(F)F)cc2C)cc([N+](=O)[O-])c1	0	/	/	/	/	/	/
Cc1cc(Br)ccc1NC(=O)Cn1nc(C)c([N+](=O)[O-])c1C	1	/	/	/	/	/	/
SMILES	IDH1 mut inh	GASC1 inh	T cruzi growth-1	T cruzi growth-2	T cruzi growth-3	3T3 cytotox	NIH3T3 tox 2
C[C@@H]1CN([C@@H](C)CO)C(=O)c2cc(/C=C/c3ccccc3)cnc2O[C@H]1CN(C)Cc1cncnc1	-2	0	53	/	/	/	/
C[C@H](CO)N1C[C@H](C)[C@@H](CN(C)Cc2ccc(Oc3ccccc3)cc2)Oc2ccc(NC(=O)Nc3ccccc3)cc2C1=O	/	1	56	/	/	/	/
CCCN(C)C[C@H]1Oc2cc(C#CC3CCCC3)ccc2S(=O)(=O)N([C@@H](C)CO)C[C@H]1C	0	5	86	/	/	/	/
Cc1ccc(-c2nnc3c4ccccc4c(C)nn23)cc1S(=O)(=O)N(C)CCO	0	/	/	/	/	/	/
Cc1ccc(-c2ccc([C@H]3[C@H]4CN(C(=O)Nc5cccc(F)c5)CCCCN4[C@H]3CO)cc2)cc1	/	-2	72	/	/	/	/
C[C@@H](O)C#Cc1ccc([C@@H]2[C@@H](CO)N3CCCCN(C(=O)c4cccc(F)c4)C[C@@H]23)cc1	/	1	73	/	/	/	/
O=C(Nc1cccc(F)c1)N1CCCCN2[C@H](CO)[C@H](c3ccc(C#Cc4ccccc4)cc3)[C@H]2C1	/	-2	71	/	/	/	/
O=C(Nc1cccc(Cn2cccn2)c1)c1cc(-c2ccncc2)nc2ccc(Br)cc12	0	/	/	/	/	/	/
COc1ccc(OC(C)c2nc(-c3ccccn3)no2)cc1 (stereo not given)	-1	/	/	/	/	/	/
N#C[C@H]1N[C@H](CO)[C@H]1c1ccc(-c2ccccc2F)cc1	/	0	75	/	/	/	/
O=C(CSc1n[nH]c(-c2ccncc2)n1)Nc1sc2c(c1C(=O)Nc1ccccc1)CCCC2	0	/	/	/	/	/	/
Cc1c(Cl)cccc1NC(=O)c1ccc(OCC(=O)Nc2ccc(F)cc2)cc1	0	/	/	/	/	/	/
O=C(CC1(O)C(=O)N(Cc2ccccc2)c2ccc(Br)cc21)c1ccco1 (stereo not given)	0	/	/	/	/	/	/
C[C@@H]1CN([C@H](C)CO)C(=O)c2cc(NC(=O)Nc3cccc4ccccc34)ccc2O[C@@H](C)CCCCO[C@H]1CN(C)Cc1ccc(Cl)c(Cl)c1	1	0	/	/	/	/	/
C[C@@H]1CN([C@@H](C)CO)C(=O)c2cccc(NC(=O)Nc3ccc(C(F)(F)F)cc3)c2O[C@@H]1CN(C)Cc1ccc(-c2ccccc2)cc1	/	-2	?	93	114*	92*	104*
N#C[C@H]1[C@H](c2ccc(-c3ccc(F)cc3)cc2)[C@@H](CO)N1C(=O)Cc1ccccc1	/	0	?	98*	49	40*	96*
C[C@@H]1CN([C@H](C)CO)C(=O)c2cccc(NC(=O)Nc3ccc(F)cc3)c2O[C@@H]1CN(C)Cc1ccc(-c2ccccc2)cc1	/	-2	?	105*	75	32	71*
